In ChEMBL document CHEMBL1129956, “4-substituted-3-phenylquinolin-2(1H)-ones: acidic and nonacidic glycine site N-methyl-D-aspartate antagonists with in vivo activity” (J Med Chem, 1997):
Activity calls are given as the source filed them. The rule behind the calls is not given here.

Tests used:
[1] = target: Glutamate receptor ionotropic, NMDA 1 (Rattus norvegicus, UniProt P35439); test: In vitro ability to displace [3H]L-689,560 binding to glycine site on the N-methyl-D-aspartate (NMDA) glutamate receptor 1 from rat cortical membranes
Summary of the method: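 Glycine-site antagonist [3H]L-689,560 displaced from rat cortex/hippocampus membranes. IC50 (concentration inhibiting 50% of specific binding) taken from 5-point inhibition curves as the geometric mean of at least three experiments. A compound giving under 50% inhibition at 100 μM in two experiments is reported as >100 μM.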

[2] = target: Glutamate NMDA receptor (Rattus norvegicus) (UniProt P35439+Q00959+Q00960+Q00961+Q62645+Q8VHN2+Q9R1M7); test: (§1) Evaluated to antagonize NMDA responses in a rat cortical slice preparations; type: functional
Summary of the method: (§2)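 Rat cortical slice preparation; antagonist-induced rightward shift of the NMDA concentration–response curve used to calculate apparent Kb; values are the means of three determinations.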

Mus musculus [3] = test: compound was evaluated in vivo for their ability to protect against audiogenic seizure in DBA/2 mice when administered 20 mg/kg ip 30 min prior to noise stimulation out of 8 mice tested; type: functional; settings: route intraperitoneal
Summary of the method: (§3)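 DBA/2 mice given compound intraperitoneally 30 min before noise stimulation, with protection from audiogenic seizure scored. Results are reported as an ED50 (mg/kg) or as number of mice protected per number tested at a single dose.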

[4] = target: Glutamate receptor ionotropic, NMDA 1 (Rattus norvegicus) (UniProt P35439); test: as §1; type: functional; summary of the method: as §2
Mus musculus [5] = test: Compound was evaluated in vivo for their ability to protect against audiogenic seizure in DBA/2 mice when administered 20 mg/kg ip 30 min prior to noise stimulation out of 8 mice tested; type: functional; settings: route intraperitoneal; summary of the method: as §3
Mus musculus [6] = test: Evaluated in vivo for their ability to protect against audiogenic seizure in DBA/2 mice when administered 20 mg/kg ip 30 min prior to noise stimulation out of 8 mice tested; settings: route intraperitoneal
Mus musculus [7] = test: compound was evaluated in vivo for their ability to protect against audiogenic seizure in DBA/2 mice when administered 10 mg/kg ip 30 min prior to noise stimulation out of 8 mice tested; type: functional; settings: route intraperitoneal; summary of the method: as §3
Mus musculus [8] = test: compound was evaluated in vivo for their ability to protect against audiogenic seizure in DBA/2 mice when administered 100 mg/kg ip 30 min prior to noise stimulation out of 8 mice tested; type: functional; settings: route intraperitoneal; summary of the method: as §3
[9] = target: Glutamate receptor ionotropic, NMDA 1 (Rattus norvegicus) (UniProt P35439); test: In vitro ability to displace [3H]L-689,560 binding to glycine site on the N-methyl-D-aspartate glutamate receptor 1 from rat cortical membranes at 10 uM
Mus musculus [10] = test: Compound was evaluated in vivo for their ability to protect against audiogenic seizure in DBA/2 mice when administered 20 mg/kg ip 30 min prior to noise stimulation out of 8 mice tested; settings: route intraperitoneal
[11] = target: Glutamate receptor ionotropic, NMDA 1 (Rattus norvegicus) (UniProt P35439); test: In vitro ability to displace [3H]L-689,560 binding to glycine site on the N-methyl-D-aspartate glutamate receptor 1 from rat cortical membranes at […]
Mus musculus [12] = test: In vivo ability to protect against audiogenic seizure in DBA/2 mice when administered 20 mg/kg ip 30 min prior to noise stimulation out of 8 mice tested; type: functional, organism-based; set-up: dose 20 mg/kg; summary of the method: as §3
Mus musculus [13] = test: Compound was evaluated in vivo for their ability to protect against audiogenic seizure in DBA/2 mice when dosed ip 30 min prior to noise stimulation; type: functional; summary of the method: as §3
Mus musculus [14] = test: Evaluated in vivo for their ability to protect against audiogenic seizure in DBA/2 mice when administered 100 mg/kg ip 30 min prior to noise stimulation out of 8 mice tested; settings: route intraperitoneal
Mus musculus [15] = test: compound was evaluated in vivo for their ability to protect against audiogenic seizure in DBA/2 mice when dosed ip 30 min prior to noise stimulation and it is evaluated as ED50 value; type: functional; summary of the method: as §3
Mus musculus [16] = test: compound was evaluated in vivo for their ability to protect against audiogenic seizure in DBA/2 mice when administered 20 mg/kg ip 30 min prior to noise stimulation (expressed as no of mice protected/tested); 1/8; type: functional, organism-based; set-up: dose 20 mg/kg; summary of the method: as §3
Mus musculus [17] = test: Compound was evaluated in vivo for their ability to protect against audiogenic seizure in DBA/2 mice when dosed ip 30 min prior to noise stimulation and it is evaluated as ED50 value; type: functional; summary of the method: as §3
Mus musculus [18] = test: compound was evaluated in vivo for their ability to protect against audiogenic seizure in DBA/2 mice when administered 50 mg/kg ip 30 min prior to noise stimulation out of 8 mice tested; type: functional; settings: route intraperitoneal; summary of the method: as §3

| Structure (SMILES) | IC50 [1] | Kb [2] | other results |
| --- | --- | --- | --- |
| O=C(O)Cc1c(-c2ccccc2)c(O)nc2cc(Cl)ccc12 |  | 1400 nM | No. of mice protected at 20 mg/kg (Mus musculus [3]): 0 mg/kg |
| CCc1c(-c2ccccc2)c(O)nc2cc(Cl)ccc12 | > 100000 nM |  |  |
| O=C(O)c1c(-c2ccccc2)c(O)nc2cc(Cl)ccc12 |  |  | Kb [4]: 1300 nM; No. of mice protected (Mus musculus [5]): 1 |
| N#CCOc1c(-c2cccc(Oc3ccccc3)c2)c(O)nc2cc(Cl)ccc12 | 1200 nM |  | No. of mice protected (Mus musculus [6]): 8; No. of mice protected (Mus musculus [7]): 1 |
| O=c1[nH]c2cc(Cl)ccc2c(NS(=O)(=O)c2ccccc2)c1-c1ccccc1 | 1190 nM |  |  |
| Oc1nc2cc(Cl)ccc2c(NCc2ccccc2)c1-c1ccccc1 | 2000 nM | > 3000 nM | No. of mice protected (Mus musculus [6]): 1 |
| CC(=O)COc1c(-c2ccccc2)c(O)nc2cc(Cl)ccc12 | 1700 nM |  | Kb [4]: 11400 nM; No. of mice protected (Mus musculus [5]): 5 |
| COC(=O)COc1c(-c2ccccc2)c(O)nc2cc(Cl)ccc12 | 3200 nM | 960 nM | No. of mice protected (Mus musculus [8]): 1 |
| CN(C)CCNC(=O)Cc1c(-c2ccccc2)c(O)nc2cc(Cl)ccc12 |  |  | No. of mice protected (Mus musculus [6]): 0; inhibition [9]: 29% |
| CN(C)CCOc1c(-c2ccccc2)c(O)nc2cc(Cl)ccc12 | 11000 nM |  |  |
| O=S(=O)(Nc1c(-c2ccccc2)c(O)nc2cc(Cl)ccc12)c1ccccc1 |  | 2900 nM | No. of mice protected (Mus musculus [6]): 1 |
| O=C(O)COc1c(-c2cccc(Oc3ccccc3)c2)c(=O)[nH]c2cc(Cl)ccc12 | 24 nM |  |  |
| Nc1c(-c2cccc(Oc3ccccc3)c2)c(O)nc2cc(Cl)ccc12 | 420 nM | 3400 nM | No. of mice protected (Mus musculus [6]): 2 |
| CN(C)C(=O)COc1c(-c2ccccc2)c(O)nc2cc(Cl)ccc12 | 11600 nM |  |  |
| CO/N=C(\C)COc1c(-c2ccccc2)c(O)nc2cc(Cl)ccc12 | ~50000 nM |  | No. of mice protected (Mus musculus [10]): 0 |
| COC(=O)c1c(-c2ccccc2)c(O)nc2cc(Cl)ccc12 |  |  | inhibition [11]: 69% |
| O=C(O)CCc1c(-c2ccccc2)c(O)nc2cc(Cl)ccc12 |  | 2200 nM | No. of mice protected (Mus musculus [3]): 1 |
| CC(=O)Nc1c(-c2ccccc2)c(O)nc2cc(Cl)ccc12 | 14700 nM |  | No. of mice protected (Mus musculus [12]): inactive |
| COC(=O)CCc1c(-c2ccccc2)c(O)nc2cc(Cl)ccc12 | 500 nM | 4600 nM | No. of mice protected (Mus musculus [3]): 0 |

| Structure (SMILES) | IC50 [1] | Kb [2] | other results |
| --- | --- | --- | --- |
| Oc1nc2cc(Cl)ccc2c(CCc2nnn[nH]2)c1-c1ccccc1 |  | 1600 nM | No. of mice protected (Mus musculus [14]): 0 |
| CN(C)CCNC(=O)C(=O)Nc1c(-c2ccccc2)c(O)nc2cc(Cl)ccc12 | 25000 nM |  | No. of mice protected (Mus musculus [6]): 2 |
| O=C(Cc1ccccc1)Nc1c(-c2ccccc2)c(O)nc2cc(Cl)ccc12 | > 100000 nM |  |  |
| Oc1nc2cc(Cl)ccc2c(OCc2ccccn2)c1-c1ccccc1 | 2800 nM |  | No. of mice protected (Mus musculus [5]): 1 |
| CS(=O)(=O)Nc1c(-c2ccccc2)c(O)nc2cc(Cl)ccc12 | 270 nM | 2200 nM | No. of mice protected (Mus musculus [6]): 0 |
| Oc1nc2cc(Cl)ccc2c(OCc2ccccc2)c1-c1ccccc1 | ~10000 nM |  |  |
| O=c1[nH]c2cc(Cl)ccc2c(O)c1-c1cccc(Oc2ccccc2)c1 |  |  | ED50 (Mus musculus [15]): 0.9 mg/kg |
| COC(=O)Cc1c(-c2ccccc2)c(O)nc2cc(Cl)ccc12 |  | 4000 nM | No. of mice protected (Mus musculus [6]): 1 |
| Nc1c(-c2ccccc2)c(O)nc2cc(Cl)ccc12 |  | 10500 nM |  |
| O=C(O)C(=O)Nc1c(-c2ccccc2)c(O)nc2cc(Cl)ccc12 |  | 4500 nM | No. of mice protected (Mus musculus [6]): 0 |
| Cc1noc(CCc2c(-c3ccccc3)c(O)nc3cc(Cl)ccc23)n1 | 3500 nM |  | No. of mice protected (Mus musculus [6]): 4 |
| COC(=O)C(=O)Nc1c(-c2ccccc2)c(O)nc2cc(Cl)ccc12 | 2700 nM |  | ED50 (Mus musculus [16]): inactive |
| O=C(O)COc1c(-c2ccccc2)c(O)nc2cc(Cl)ccc12 | 110 nM | 1250 nM | No. of mice protected (Mus musculus [6]): 3 |
| C/C(COc1c(-c2ccccc2)c(O)nc2cc(Cl)ccc12)=N\O | 780 nM |  | ED50 (Mus musculus [17]): 9.4 mg/kg; Kb [4]: 2800 nM |
| NC(=O)COc1c(-c2ccccc2)c(O)nc2cc(Cl)ccc12 |  |  | Kb [4]: 3100 nM; No. of mice protected (Mus musculus [5]): 0 |
| O=C(O)COc1c(-c2cccc(Oc3ccccc3)c2)c(O)nc2cc(Cl)ccc12 |  | 560 nM | No. of mice protected (Mus musculus [6]): 0 |
| O=C(O)CC(=O)Nc1c(-c2ccccc2)c(O)nc2cc(Cl)ccc12 |  | 11600 nM | No. of mice protected (Mus musculus [6]): 2 |
| CN(C)CCCNc1c(-c2ccccc2)c(O)nc2cc(Cl)ccc12 | 4200 nM |  | No. of mice protected (Mus musculus [18]): 1; No. of mice protected (Mus musculus [8]): 6 |
| CN(C)CCNc1c(-c2ccccc2)c(O)nc2cc(Cl)ccc12 |  | 12000 nM | No. of mice protected (Mus musculus [6]): 0; No. of mice protected (Mus musculus [8]): 8 |

The next lines start with results.

| IC50 [1] | Kb [2] | Structure (SMILES) | other results |
| --- | --- | --- | --- |
| > 100000 nM |  | CN(C)c1c(-c2ccccc2)c(=O)[nH]c2cc(Cl)ccc12 |  |
| > 100000 nM |  | O=C(NCc1ccccc1)c1c(-c2ccccc2)c(=O)[nH]c2cc(Cl)ccc12 |  |
| 900 nM |  | O=C(O)c1c(-c2ccccc2)c(=O)[nH]c2cc(Cl)ccc12 |  |
| 1100 nM |  | COC(=O)Cc1c(-c2ccccc2)c(=O)[nH]c2cc(Cl)ccc12 |  |
| 750 nM |  | N#CCCc1c(-c2ccccc2)c(=O)[nH]c2cc(Cl)ccc12 |  |
| 580 nM |  | O=C(O)C(=O)Nc1c(-c2ccccc2)c(=O)[nH]c2cc(Cl)ccc12 |  |
| 320 nM |  | N#CCOc1c(-c2ccccc2)c(O)nc2cc(Cl)ccc12 | Kb [4]: 4700 nM; ED50 (Mus musculus [13]): 16.3 mg/kg |
| 420 nM |  | NC(=O)COc1c(-c2ccccc2)c(=O)[nH]c2cc(Cl)ccc12 |  |
| 240 nM |  | O=c1[nH]c2cc(Cl)ccc2c(CCc2nn[nH]n2)c1-c1ccccc1 |  |
|  | > 10000 nM | N#CCCc1c(-c2ccccc2)c(O)nc2cc(Cl)ccc12 | No. of mice protected (Mus musculus [6]): 0 |
| > 100000 nM |  | COc1c(-c2ccccc2)c(=O)[nH]c2cc(Cl)ccc12 |  |
| 170 nM |  | O=C(O)CCc1c(-c2ccccc2)c(=O)[nH]c2cc(Cl)ccc12 |  |
| > 100000 nM |  | O=c1[nH]c2cc(Cl)ccc2cc1-c1ccccc1 |  |
| 6700 nM |  | Nc1c(-c2ccccc2)c(=O)[nH]c2cc(Cl)ccc12 |  |
| 160 nM |  | O=C(O)Cc1c(-c2ccccc2)c(=O)[nH]c2cc(Cl)ccc12 |  |
|  | 880 nM | O=c1[nH]c2cc(Cl)ccc2c(O)c1-c1ccccc1 | ED50 (Mus musculus [15]): 4.5 mg/kg |
| > 100000 nM |  | CNc1c(-c2ccccc2)c(=O)[nH]c2cc(Cl)ccc12 |  |
| 1100 nM |  | O=C(O)CC(=O)Nc1c(-c2ccccc2)c(=O)[nH]c2cc(Cl)ccc12 |  |
| 190 nM |  | NC(=O)CCc1c(-c2ccccc2)c(=O)[nH]c2cc(Cl)ccc12 |  |
|  | 2900 nM | NC(=O)CCc1c(-c2ccccc2)c(O)nc2cc(Cl)ccc12 | No. of mice protected (Mus musculus [6]): 1 |
| 3200 nM |  | CN(C)CCNc1c(-c2ccccc2)c(=O)[nH]c2cc(Cl)ccc12 |  |
